Experimental data of several laboratories.
Target: Serine/threonine-protein kinase A-Raf (ARAF, Homo sapiens, UniProt P10398)
One construct used (P10398 1-606): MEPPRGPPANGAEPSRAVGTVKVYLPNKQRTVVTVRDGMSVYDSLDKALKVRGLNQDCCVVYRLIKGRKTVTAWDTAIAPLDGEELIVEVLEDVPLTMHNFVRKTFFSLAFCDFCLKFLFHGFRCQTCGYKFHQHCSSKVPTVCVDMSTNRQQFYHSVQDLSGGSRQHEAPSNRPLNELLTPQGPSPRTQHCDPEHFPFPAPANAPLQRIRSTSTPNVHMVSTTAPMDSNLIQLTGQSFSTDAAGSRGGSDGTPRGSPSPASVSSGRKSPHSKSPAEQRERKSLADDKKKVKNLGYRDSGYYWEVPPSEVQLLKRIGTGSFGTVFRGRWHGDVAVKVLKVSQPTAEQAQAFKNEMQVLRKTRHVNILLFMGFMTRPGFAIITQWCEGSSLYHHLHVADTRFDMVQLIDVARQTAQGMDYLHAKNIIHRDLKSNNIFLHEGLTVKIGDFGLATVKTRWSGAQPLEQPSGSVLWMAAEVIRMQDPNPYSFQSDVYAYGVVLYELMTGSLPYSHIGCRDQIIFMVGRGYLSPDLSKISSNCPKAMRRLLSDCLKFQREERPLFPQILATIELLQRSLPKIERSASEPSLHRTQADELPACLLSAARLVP

CCN1CCN(Cc2ccc(NC(=O)c3ccc(C)c(Oc4ccnc5[nH]ccc45)c3)cc2C(F)(F)F)CC1 — inhibition (target engagement in cells, inhibitor, chemoproteomics; A-375; 5 µM): -85.6%
COc1cc(Cl)c(C(=O)N[C@@H](CN[C@H]2CC[C@@H](N)CC2)Cc2ccc(C#N)cc2)cc1-c1ccc(CN[C@H](C)c2ccc(C)cc2)o1 — remaining activity (enzyme activity, inhibitor; 1 µM): 101%
O=C(Nc1cnn(-c2csc(C(=O)NC3COC3)c2)c1)Nc1c(F)cccc1Cl — remaining activity (enzyme activity, inhibitor; 5 µM): 94.4%
CN1CC(Oc2cnc(C#N)cc2-c2ccn3nc(NC(=O)C4CC4)cc3c2)C1 — inhibition (enzyme activity, inhibitor; 1 µM): 1%
CCN1CCN(Cc2ccc(NC(=O)c3ccc(C)c(/C=C/c4cnc5[nH]ccc5c4OC)c3)cc2C(F)(F)F)CC1 — inhibition (target engagement in cells, inhibitor, chemoproteomics; A-375; 0.5 µM): -68.8%
Cc1sc(C(=O)NC2COC2)cc1-n1cc(NC(=O)Nc2c(F)cccc2Cl)cn1 — remaining activity (enzyme activity, inhibitor; 10 µM): 84.1%
CCCCNc1ncc2c(-c3ccc(F)cc3)nn(C[C@H]3CC[C@H](N)CC3)c2n1 — inhibition (target engagement in cells, inhibitor, chemoproteomics; 20 mM): 32.9%
Cc1cc(NC(=O)c2cccc3cc(-c4cccc5[nH]nc(N)c45)ccc23)ccc1F — activity vs control (enzyme activity, inhibitor; 0.1 µM): 98%
CNC(=O)c1cc(Oc2ccc(NC(=O)Nc3ccc(Cl)c(C(F)(F)F)c3)cc2)ccn1 — remaining signal (cell-free assay; 0.5 µM): 7.04%
CC(C)(O)[C@H]1CC[C@H](Nc2ccc3ncc(-c4cccc(C(F)(F)F)c4)n3n2)CC1 — remaining activity (enzyme activity, inhibitor; 1 µM): 96.9%
COc1cccc2c(NCc3ccccc3)nc(-n3c(N)nc4ccccc43)nc12 — inhibition (target engagement in cells, inhibitor, chemoproteomics; 20 mM): -7.3%
O=C1NC(=O)c2cc(Nc3ccc(F)cc3)c(Nc3ccc(F)cc3)cc21 — remaining signal (cell-free assay; 0.5 µM): 90.7%
